{"source": "ChEMBL document CHEMBL1123921", "about": "“Quinolonecarboxylic acids. 2. Synthesis and antibacterial evaluation of 7-oxo-2,3-dihydro-7H-pyrido[1,2,3-de][1,4]benzothiazine-6-carboxylic acids” (J Med Chem, 1987)", "key": {"[1]": {"assay": "Urinary clearance was determined in rat at 25 mg/kg os dosage", "assay_type": "ADME, organism-based", "parameters": "dose 25 mg/kg", "conditions": "urine, po, read-out: CL_renal (converted)", "summary_of_the_method": "(§1)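 Fasted male Wistar rats (180–230 g) dosed orally, suspended in carboxymethyl cellulose. Plasma and urine assayed by HPLC: sample plus internal standard and citrate buffer (0.1 M, pH 6.2), extracted into CHCl₃, dried, redissolved in MeOH. Separation on C-18 with 0.1% AcOH/MeOH gradient, UV detection at 245 nm.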"}, "[2]": {"assay": "Peak plasma concentration at a dose of 200 mg/kg, oral route in human", "assay_type": "ADME, organism-based", "parameters": "dose 200 mg/kg, route oral", "conditions": "read-out: Activity", "summary_of_the_method": "(§2)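 Four healthy volunteers of both sexes took oral capsules (100 mg units) at three dose levels. Venous blood drawn into heparinized tubes and plasma obtained by low-speed centrifugation. Urine collected. Unchanged drug in plasma and urine determined by C-18 HPLC after CHCl₃ extraction, with UV detection at 245 nm.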"}, "[3]": {"assay": "Time taken for peak plasma concentration at a dose of 100 mg/kg, os route in rat suspended in carboxymethyl cellulose (CMC)", "assay_type": "ADME, organism-based", "parameters": "dose 100 mg/kg", "conditions": "po", "summary_of_the_method": "as §1"}, "[4]": {"assay": "Half life period was determined for the compound at 100 mg/kg concentration, os route", "conditions": "in vivo, po"}, "[5]": {"assay": "Urinary excretion for the compound was evaluated as percent dose excreted at 10 mg/kg intraperitoneal dosage", "assay_type": "ADME, organism-based", "parameters": "dose 10 mg/kg, route intraperitoneal", "conditions": "urine, ip", "summary_of_the_method": "(§3)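 Fasted male Wistar rats (180–230 g) given the drug ip in carboxymethyl cellulose. Plasma and urine extracted with CHCl₃ from citrate buffer pH 6.2 with internal standard. Analysis by reverse-phase C-18 HPLC, 0.1% AcOH/MeOH gradient, 245 nm UV. Urinary clearance and total clearance derived as pharmacokinetic parameters.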"}, "[6]": {"assay": "Urinary excretion for the compound was evaluated as percent dose excreted at 200 mg/kg oral dosage in human", "assay_type": "ADME, organism-based", "parameters": "dose 200 mg/kg, route oral", "conditions": "urine", "summary_of_the_method": "as §2"}, "[7]": {"assay": "Peak plasma concentration at a dose of 100 mg/kg, oral route in human", "assay_type": "ADME, organism-based", "parameters": "dose 100 mg/kg, route oral", "conditions": "read-out: Activity", "summary_of_the_method": "as §2"}, "[8]": {"assay": "Peak plasma concentration at a dose of 20 mg/kg, oral route in dog(beagle) suspended in carboxymethyl cellulose (CMC)", "assay_type": "ADME, organism-based, Canis lupus familiaris", "parameters": "dose 20 mg/kg, route oral", "conditions": "read-out: Activity", "summary_of_the_method": "(§4)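 Four male beagle dogs or two Macaca fascicularis monkeys dosed orally, suspended in carboxymethyl cellulose. Venous blood collected into heparinized tubes and plasma separated by low-speed centrifugation. Urine gathered in metabolic cages. Unchanged drug measured by C-18 HPLC (extraction, UV 245 nm).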"}, "[9]": {"assay": "Urinary excretion for the compound was evaluated as percent dose excreted at 25 mg/kg intraperitoneal dosage", "assay_type": "ADME, organism-based", "parameters": "dose 25 mg/kg, route intraperitoneal", "conditions": "urine, ip", "summary_of_the_method": "as §3"}, "[10]": {"assay": "Urinary excretion for the compound was evaluated as percent dose excreted at 100 mg/kg oral dosage in human", "assay_type": "ADME, organism-based", "parameters": "dose 100 mg/kg, route oral", "conditions": "urine", "summary_of_the_method": "as §2"}, "[11]": {"assay": "Urinary excretion for the compound was evaluated as percent dose excreted at 20 mg/kg oral dosage in dog (beagle);Range is between (8-10).", "assay_type": "ADME, organism-based, Canis lupus familiaris", "parameters": "dose 20 mg/kg, route oral", "conditions": "urine", "summary_of_the_method": "as §4"}, "[12]": {"assay": "Time taken for peak plasma concentration at a dose of 25 mg/kg, os route in rat suspended in carboxymethyl cellulose (CMC)", "assay_type": "ADME, organism-based", "parameters": "dose 25 mg/kg", "conditions": "po", "summary_of_the_method": "as §1"}, "[13]": {"assay": "Time taken for peak plasma concentration at a dose of 400 mg/kg, oral route in human", "assay_type": "ADME, organism-based", "parameters": "dose 400 mg/kg, route oral", "summary_of_the_method": "as §2"}, "[14]": {"assay": "Time taken for peak plasma concentration at a dose of 50 mg/kg, os route in rat suspended in carboxymethyl cellulose (CMC)", "assay_type": "ADME, organism-based", "parameters": "dose 50 mg/kg", "conditions": "po", "summary_of_the_method": "as §1"}, "[15]": {"assay": "Tissue levels determined 1 hr after peroral dose of 50 mg/kg in liver", "conditions": "po"}, "[16]": {"assay": "Urinary clearance was determined in rat at 25 mg/kg intraperitoneal dosage", "assay_type": "ADME, organism-based", "parameters": "dose 25 mg/kg, route intraperitoneal", "conditions": "urine, ip, read-out: CL_renal (converted)", "summary_of_the_method": "as §3"}, "[17]": {"test_system": "Escherichia coli", "assay": "In vitro antibacterial activity against clinical isolates of Escherichia coli 15 (gram negative) by agar dilution assay.", "assay_type": "functional", "summary_of_the_method": "(§5)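 Agar dilution on Isosensitest agar; compound incorporated by twofold serial dilution. Overnight broth cultures delivered by multipoint inoculator at 10⁵ CFU per point. Plates read after 18 h at 37 °C. MIC taken as the lowest concentration giving complete growth inhibition.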"}, "[18]": {"assay": "Lethal dose after single iv administration to mouse was determined", "assay_type": "toxicity, organism-based", "conditions": "in vivo"}, "[19]": {"test_system": "Pseudomonas aeruginosa", "assay": "In vitro antibacterial activity against clinical isolates of Pseudomonas aeruginosa 2437 (gram negative) by agar dilution assay.", "assay_type": "functional", "summary_of_the_method": "as §5"}, "[20]": {"assay": "Ratio of urinary excretion after os administration to ip administration", "assay_type": "ADME, organism-based, Urine", "conditions": "in vivo", "summary_of_the_method": "(§6)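 Fasted male Wistar rats (180–230 g), drug suspended in carboxymethyl cellulose, given orally or ip. Plasma (heparinized) and urine from metabolic cages were sampled at various times. The unchanged drug was measured by HPLC after CHCl3 extraction at pH 6.2 with an internal standard, on a C-18 column with an AcOH/MeOH gradient and UV detection at 245 nm. Interassay and intraassay variability was about 10%.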"}, "[21]": {"assay": "Ratio of AUC from os administration to AUC from ip administration at a dose of 25 mg/kg", "assay_type": "ADME, organism-based", "parameters": "dose 25 mg/kg, route intraperitoneal", "conditions": "in vivo", "summary_of_the_method": "as §6"}, "[22]": {"assay": "Half life period was determined for the compound at 50 mg/kg concentration, os route", "conditions": "in vivo, po"}, "[23]": {"assay": "Plasma levels determined 1 hr after peroral dose of 50 mg/kg", "conditions": "po"}, "[24]": {"assay": "Lethal dose after single iv administration to rat was determined", "assay_type": "toxicity, organism-based", "conditions": "in vivo", "summary_of_the_method": "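Male Wistar rats (130-150 g) were given single intravenous doses at no fewer than three levels. Deaths were counted over 14 days, and LD50 was calculated by the Litchfield and Wilcoxon method.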"}, "[25]": {"assay": "in vivo", "conditions": "liver, po, 50 mg/kg"}, "[26]": {"assay": "in vivo", "conditions": "plasma, po, 50 mg/kg"}}}
{"molecule": "CN1CCN(c2c(F)cc3c(=O)c(C(=O)O)cn4c3c2SCC4)CC1", "note": "[RUFLOXACIN]", "values": [{"measurement": "CL renal", "setting": "[1]", "value": 1.21, "unit": "mL/min/kg"}, {"measurement": "Cmax", "setting": "[2]", "value": 1920, "unit": "ng/mL"}, {"measurement": "Tmax", "setting": "[3]", "value": 1, "unit": "h"}, {"measurement": "half-life", "setting": "[4]", "value": 8.7, "unit": "h"}, {"measurement": "dose excreted", "setting": "[5]", "value": 26, "unit": "%"}, {"measurement": "dose excreted", "setting": "[6]", "value": 55, "unit": "%"}, {"measurement": "Cmax", "setting": "[7]", "value": 1870, "unit": "ng/mL"}, {"measurement": "Cmax", "setting": "[8]", "value": 5700, "unit": "ng/mL"}, {"measurement": "dose excreted", "setting": "[9]", "value": 22.2, "unit": "%"}, {"measurement": "dose excreted", "setting": "[10]", "value": 45, "unit": "%"}, {"measurement": "dose excreted", "setting": "[11]", "value": 8, "unit": "%"}, {"measurement": "Tmax", "setting": "[12]", "value": 1, "unit": "h"}, {"measurement": "Tmax", "setting": "[13]", "value": 2, "unit": "h"}, {"measurement": "Tmax", "setting": "[14]", "value": 1, "unit": "h"}, {"measurement": "concentration at 1 h", "setting": "[15]", "value": 80000, "unit": "ng/mL"}, {"measurement": "CL renal", "setting": "[16]", "value": 0.79, "unit": "mL/min/kg"}, {"measurement": "MIC", "setting": "[17]", "value": 0.78, "unit": "µg/mL"}, {"measurement": "LD50", "setting": "[18]", "value": 224, "unit": "mg/kg"}, {"measurement": "MIC", "setting": "[19]", "value": 12.5, "unit": "µg/mL"}, {"measurement": "Ratio", "setting": "[20]", "value": 0.91}, {"measurement": "Ratio", "setting": "[21]", "value": 0.85}, {"measurement": "half-life", "setting": "[22]", "value": 8.7, "unit": "h"}, {"measurement": "concentration at 1 h", "setting": "[23]", "value": 10000, "unit": "ng/mL"}, {"measurement": "LD50", "setting": "[24]", "value": 285, "unit": "mg/kg"}, {"measurement": "concentration at 15 h", "setting": "[25]", "value": 11000, "unit": "ng/mL"}, {"measurement": "concentration at 15 h", "setting": "[26]", "value": 3000, "unit": "ng/mL"}]}
